In ChEMBL document CHEMBL4043094, “Azobenzene-containing photoswitchable proteasome inhibitors with selective activity and cellular toxicity” (Bioorg Med Chem, 2017):

Tests used:
[1] = Inhibition of chymotrypsin-like activity of 20S proteasome in rabbit 20S proteasome pre-incubated for 10 mins before Suc-Leu-Leu-Val-Tyr-AMC substrate addition and measured after 2 hrs by fluorescence assay; parameters: species or system Oryctolagus cuniculus
Summary of the method: (§1)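 IC50 (nM) was determined for each compound twice: in its non-irradiated form and again after light irradiation.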

[2] = Inhibition of caspase-like activity of 20S proteasome in rabbit 20S proteasome pre-incubated for 10 mins before Suc-Leu-Leu-Val-Tyr-AMC substrate addition and measured after 2 hrs by fluorescence assay; parameters: species or system Oryctolagus cuniculus; summary of the method: as §1
HCT-116 = assay: Cytotoxicity against human HCT116 cells incubated for 48 hrs by 7AAD dye based flow cytometry; assay type: functional; conditions: HCT-116, 48 h, read-out: LD50 (the source's name)
Summary of the method: (§2)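 Apoptosis dose-response over 48 h treatment. Each inhibitor was tested in two forms: the thermally adapted trans state and the cis photostationary state.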

MDA-MB-468 = assay: Cytotoxicity against human MDA-MB-468 cells incubated for 48 hrs by 7AAD dye based flow cytometry; assay type: functional; conditions: MDA-MB-468, 48 h, read-out: LD50 (the source's name); summary of the method: as §2
MCF-10A = assay: Cytotoxicity against human MCF10A cells at 5000 nM incubated for 48 hrs by 7AAD dye based flow cytometry; assay type: cell-based; conditions: 5 µM
[3] = Stability in DMSO; assay type: physicochemical
[4] = Cytotoxicity against human MCF10A cells incubated for 48 hrs by 7AAD dye based flow cytometry; assay type: cell-based, MCF-10A; conditions: read-out: LD50

| Structure (SMILES) | IC50 [1] | IC50 [2] | CC50 (HCT-116) | CC50 (MDA-MB-468) | Activity (MCF-10A) | Stability [3] | CC50 at 48 h [4] |
| --- | --- | --- | --- | --- | --- | --- | --- |
| Cc1cc(C)cc(/N=N\c2cccc(C(=O)N[C@H](C(=O)N[C@@H](CC(C)C)B3OC4C[C@@H]5C[C@@H](C5(C)C)[C@]4(C)O3)[C@@H](C)O)c2)c1 (stereo not given in full) | 249 nM | 1630 nM |  |  |  |  |  |
| Cc1cc(C)cc(/N=N\c2ccc(C[C@H](NC(=O)OC(C)(C)C)C(=O)N[C@@H](CC(C)C)B3OC4C[C@@H]5C[C@@H](C5(C)C)[C@]4(C)O3)cc2)c1 (stereo not given in full) | 41 nM | 214 nM |  |  |  |  |  |
| CC(C)C[C@H](NC(=O)[C@H](Cc1ccc(/N=N/c2ccc(-c3ccccc3)cc2)cc1)NC(=O)OC(C)(C)C)B1OC2C[C@@H]3C[C@@H](C3(C)C)[C@]2(C)O1 (stereo not given in full) | 11 nM | 460 nM | 1030 nM | 246 nM | Non-Toxic |  |  |
| CC(C)C[C@H](NC(=O)[C@@H](NC(=O)c1cccc(/N=N\c2ccccc2)c1)[C@@H](C)O)B1OC2C[C@@H]3C[C@@H](C3(C)C)[C@]2(C)O1 (stereo not given in full) | 84 nM | 759 nM |  |  |  |  |  |
| CC(C)C[C@H](NC(=O)[C@H](Cc1ccc(/N=N/c2ccccc2)cc1)NC(=O)OC(C)(C)C)B1OC2C[C@@H]3C[C@@H](C3(C)C)[C@]2(C)O1 (stereo not given in full) | 10 nM | 107 nM |  |  |  |  |  |
| CC(C)C[C@H](NC(=O)[C@H](Cc1ccc(/N=N\c2ccc(-c3ccccc3)cc2)cc1)NC(=O)OC(C)(C)C)B1OC2C[C@@H]3C[C@@H](C3(C)C)[C@]2(C)O1 (stereo not given in full) | 54 nM | 303 nM | 212 nM | 144 nM |  | > 48 h | 683 nM |
| CC(C)C[C@H](NC(=O)[C@@H](NC(=O)c1cccc(/N=N/c2ccc(-c3ccccc3)cc2)c1)[C@@H](C)O)B1OC2C[C@@H]3C[C@@H](C3(C)C)[C@]2(C)O1 (stereo not given in full) | 22 nM | 498 nM |  |  |  |  |  |
| Cc1cc(C)cc(/N=N/c2cccc(C(=O)N[C@H](C(=O)N[C@@H](CC(C)C)B3OC4C[C@@H]5C[C@@H](C5(C)C)[C@]4(C)O3)[C@@H](C)O)c2)c1 (stereo not given in full) | 55 nM | 1620 nM |  |  |  |  |  |
| Cc1cc(C)cc(/N=N/c2ccc(C[C@H](NC(=O)OC(C)(C)C)C(=O)N[C@@H](CC(C)C)B3OC4C[C@@H]5C[C@@H](C5(C)C)[C@]4(C)O3)cc2)c1 (stereo not given in full) | 53 nM | 211 nM |  |  |  |  |  |
| CC(C)C[C@H](NC(=O)[C@@H](NC(=O)c1cccc(/N=N/c2ccccc2)c1)[C@@H](C)O)B1OC2C[C@@H]3C[C@@H](C3(C)C)[C@]2(C)O1 (stereo not given in full) | 17 nM | 868 nM |  |  |  |  |  |
| CC(C)C[C@H](NC(=O)[C@@H](NC(=O)c1cccc(/N=N\c2ccc(-c3ccccc3)cc2)c1)[C@@H](C)O)B1OC2C[C@@H]3C[C@@H](C3(C)C)[C@]2(C)O1 (stereo not given in full) | 29 nM | 727 nM |  |  |  |  |  |
| CC(C)C[C@H](NC(=O)[C@H](Cc1ccc(/N=N\c2ccccc2)cc1)NC(=O)OC(C)(C)C)B1OC2C[C@@H]3C[C@@H](C3(C)C)[C@]2(C)O1 (stereo not given in full) | 12 nM | 110 nM |  |  |  |  |  |
| CC(C)C[C@H](NC(=O)[C@H](Cc1ccccc1)NC(=O)c1cnccn1)B(O)O [BORTEZOMIB] | 5 nM | 76 nM |  |  |  |  |  |
| CC(C)C[C@H](NC(=O)[C@@H](NC(=O)c1cccc(-c2ccccc2)n1)[C@@H](C)O)B(O)O [DELANZOMIB] | 10 nM | 59 nM |  |  |  |  |  |
